Test results: ChEMBL document CHEMBL5120856, “New salicylic acid derivatives, double inhibitors of glycolate oxidase and lactate dehydrogenase, as effective agents decreasing oxalate production” (Eur J Med Chem, 2022)
Active and inactive are the calls of the source. The calls are words filed in the database; no cut-off is given here.

Assays:
[1] = target: L-lactate dehydrogenase B chain (Homo sapiens, UniProt P07195); test: Inhibition of human recombinant LDHB using pyruvate as substrate preincubated for 10 mins followed by substrate addition and measured every 60 sec for 10 mins in the presence of NADH by fluorescence assay
Sequence of L-lactate dehydrogenase B chain (P07195 whole entry): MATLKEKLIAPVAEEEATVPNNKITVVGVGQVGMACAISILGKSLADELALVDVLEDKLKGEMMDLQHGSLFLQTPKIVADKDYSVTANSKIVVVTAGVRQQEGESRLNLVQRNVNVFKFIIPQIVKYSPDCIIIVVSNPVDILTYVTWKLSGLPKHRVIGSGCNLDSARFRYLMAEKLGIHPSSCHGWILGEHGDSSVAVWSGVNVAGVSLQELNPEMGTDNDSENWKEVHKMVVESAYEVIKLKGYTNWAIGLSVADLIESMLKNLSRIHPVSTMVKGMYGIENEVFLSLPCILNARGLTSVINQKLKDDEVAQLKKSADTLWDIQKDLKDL

Hepatocyte [2] = test: Inhibition of GO/LDHA in hyperoxaluric-primary hepatocyte isolated from Hoga1-knockdown PH3 C57BL/6 mouse assessed as relative oxalate output at 10 uM measured at 24 hrs in the presence of hydroxyproline relative to control; assay type: cell-based
Summary of the method: (§1)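 Hoga1-/- mouse primary hepatocytes challenged with 10 mM hydroxyproline, inhibitor 10 μM; extracellular oxalate measured by colorimetric kit 24 and 48 h after dosing, given as ratio to oxalate without inhibitor; negative values are below detection limit; mean of three/four replicates ± SD.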

[3] = target: T1, Prostaglandin G/H synthase 2 (Homo sapiens, UniProt P35354); test: Inhibition of human COX-2 using arachidonic acid as substrate measured every 60 sec for 10 mins by fluorescence based assay
T1 sequence (P35354 whole entry): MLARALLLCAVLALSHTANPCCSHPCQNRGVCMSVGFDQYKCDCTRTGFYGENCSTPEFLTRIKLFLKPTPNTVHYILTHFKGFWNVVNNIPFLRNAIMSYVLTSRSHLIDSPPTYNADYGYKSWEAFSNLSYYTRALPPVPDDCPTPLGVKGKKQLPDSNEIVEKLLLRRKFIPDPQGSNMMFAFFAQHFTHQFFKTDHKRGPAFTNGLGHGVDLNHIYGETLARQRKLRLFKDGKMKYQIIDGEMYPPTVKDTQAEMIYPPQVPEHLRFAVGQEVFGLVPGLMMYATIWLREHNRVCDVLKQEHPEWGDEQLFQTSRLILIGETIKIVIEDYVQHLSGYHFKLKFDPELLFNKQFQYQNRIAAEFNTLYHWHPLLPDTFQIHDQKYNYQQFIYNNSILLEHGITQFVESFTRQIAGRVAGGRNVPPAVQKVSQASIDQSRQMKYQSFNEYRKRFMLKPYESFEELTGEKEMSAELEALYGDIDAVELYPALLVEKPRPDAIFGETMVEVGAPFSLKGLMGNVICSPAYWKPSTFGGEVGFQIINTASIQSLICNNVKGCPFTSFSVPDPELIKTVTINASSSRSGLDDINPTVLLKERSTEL

Hepatocyte [4] = test: Inhibition of GO/LDHA in hyperoxaluric-primary hepatocyte isolated from Grhpr-knockdown PH2 C57BL/6 mouse assessed as relative oxalate output at 10 uM measured at 24 hrs in the presence of glycolate relative to control; assay type: cell-based
Summary of the method: (§2)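 Grhpr-/- mouse primary hepatocytes cultured with 10 mM glycolate, inhibitor at 10 μM; extracellular oxalate determined colorimetrically at 24 and 48 h post-treatment, expressed relative to untreated medium (RO); negative RO means below detection limit; three/four replicates, mean ± SD.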

Hepatocyte [5] = test: Inhibition of GO/LDHA in hyperoxaluric-primary hepatocyte isolated from Hoga1-knockdown PH3 C57BL/6 mouse assessed as relative oxalate output at 10 uM measured at 48 hrs in the presence of hydroxyproline relative to control; assay type: cell-based; summary of the method: as §1
2-Hydroxyacid oxidase 1 [6] = target: T2, 2-Hydroxyacid oxidase 1 (Homo sapiens, UniProt Q9UJM8); test: Inhibition of N-terminal His-tagged human recombinant glycolate oxidase expressed in Escherichia coli BL21 (DE3) cells using glycolate as substrate preincubated for 10 mins followed by substrate addition and measured after 10 mins by Amplex red and horseradish peroxidase based fluorescence assay
T2 sequence (Q9UJM8 whole entry): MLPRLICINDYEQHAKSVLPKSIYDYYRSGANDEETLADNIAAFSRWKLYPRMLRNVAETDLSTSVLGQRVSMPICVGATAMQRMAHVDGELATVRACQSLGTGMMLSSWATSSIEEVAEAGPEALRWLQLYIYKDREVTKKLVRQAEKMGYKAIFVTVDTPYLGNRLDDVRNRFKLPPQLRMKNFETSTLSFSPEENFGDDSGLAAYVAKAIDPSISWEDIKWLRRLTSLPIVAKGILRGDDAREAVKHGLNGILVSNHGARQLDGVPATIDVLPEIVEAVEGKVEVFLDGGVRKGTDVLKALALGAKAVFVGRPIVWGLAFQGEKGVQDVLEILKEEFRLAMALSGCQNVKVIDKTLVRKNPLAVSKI

Hepatocyte [7] = test: Inhibition of GO/LDHA in hyperoxaluric-primary hepatocyte isolated from Grhpr-knockdown PH2 C57BL/6 mouse assessed as relative oxalate output at 10 uM measured at 48 hrs in the presence of glycolate relative to control; assay type: cell-based; summary of the method: as §2
2-Hydroxyacid oxidase 1 [8] = target: T2, 2-Hydroxyacid oxidase 1; test: Non-competitive mixed inhibition of N-terminal His-tagged human recombinant glycolate oxidase expressed in Escherichia coli BL21 (DE3) cells assessed as inhibition constant using varying concentration of glycolate as substrate measured every 60 sec for 15 mins by Amplex red and horseradish peroxidase based fluorescence assay
Hepatocyte [9] = test: Cytotoxicity against hyperoxaluric-primary hepatocyte isolated from Hoga1-knockdown PH3 C57BL/6 mouse assessed as cell death at 10 uM by MTS assay; assay type: toxicity, cell-based; conditions: hepatocytes, Hoga1-knockdown PH3, 10 µM
Summary of the method: (§3)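 Primary hepatocytes from Agxt1-/- (PH1, 5 mM glycolate), Grhpr-/- (PH2, 10 mM glycolate) or Hoga1-/- (PH3, 10 mM hydroxyproline) mice, incubated with inhibitor at 10 μM; viability followed through the oxalate assay by MTS tetrazolium method.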

[10] = target: T3, L-lactate dehydrogenase A chain (Homo sapiens, UniProt P00338); test: Non-competitive inhibition of human recombinant LDHA assessed as inhibition constant using varying concentration of pyruvate as substrate preincubated for 10 mins followed by substrate addition and measured every 60 sec for 10 mins in the presence of NADH by fluorescence assay
[11] = target: T3, L-lactate dehydrogenase A chain; test: Non-competitive inhibition of human recombinant LDHA assessed as decrease in Vmax with no effect on Km using pyruvate as substrate upto 20 uM
[12] = target: T3, L-lactate dehydrogenase A chain; test: Inhibition of human recombinant LDHA using pyruvate as substrate preincubated for 10 mins followed by substrate addition and measured every 60 sec for 10 mins in the presence of NADH by fluorescence assay
Hepatocyte [13] = test: Cytotoxicity against hyperoxaluric-primary hepatocyte isolated from Agxt1-knockdown PH1 C57BL/6 mouse assessed as cell death at 10 uM by MTS assay; assay type: toxicity, cell-based; conditions: hepatocytes, Agxt1-knockdown PH1, 10 µM; summary of the method: as §3
Hepatocyte [14] = test: Inhibition of GO/LDHA in hyperoxaluric-primary hepatocyte isolated from Agxt1 knockdown PH1 C57BL/6 mouse assessed as relative oxalate output at 10 uM measured at 24 hrs in the presence of glycolate relative to control; assay type: cell-based
Summary of the method: (§4)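 Agxt1-/- mouse primary hepatocytes cultured with 5 mM glycolate, inhibitor at 10 μM; extracellular oxalate measured by colorimetric kit 24 and 48 h after inhibitor addition; relative oxalate = oxalate with inhibitor over oxalate without inhibitor; negative values mean below detection limit; mean of three/four replicates ± SD.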

HEK293 = test: Cytotoxicity against HEK293 cells assessed as reduction in cell viability upto 50 uM measured after 48 hrs by MTT assay; assay type: toxicity, cell-based; conditions: human, hek293, 48 h
[15] = target: T4, 2-Hydroxyacid oxidase 1 (Homo sapiens) (UniProt Q9UJM8); test: Non-competitive mixed inhibition of N-terminal His-tagged human recombinant glycolate oxidase expressed in Escherichia coli BL21 (DE3) cells assessed as decrease in Vmax with increase in apparent Km using glycolate as substrate upto 60 microM
T4 sequence (whole entry): T2 sequence (Q9UJM8 whole entry)

Hepatocyte [16] = test: Cytotoxicity against hyperoxaluric-primary hepatocyte isolated from Grhpr-knockdown PH2 C57BL/6 mouse assessed as cell death at 10 uM by MTS assay; assay type: toxicity, cell-based; conditions: hepatocytes, Grhpr-knockdown PH2 (primary hyperoxaluria type 2); summary of the method: as §3
2-Hydroxyacid oxidase 1 [17] = target: T5, 2-Hydroxyacid oxidase 1 (Mus musculus, UniProt Q9WU19); test: Inhibition of N-terminal His-tagged mouse recombinant glycolate oxidase expressed in Escherichia coli BL21 (DE3) cells using glycolate as substrate preincubated for 10 mins followed by substrate addition and measured after 10 mins by Amplex red and horseradish peroxidase based fluorescence assay
T5 sequence (Q9WU19 whole entry): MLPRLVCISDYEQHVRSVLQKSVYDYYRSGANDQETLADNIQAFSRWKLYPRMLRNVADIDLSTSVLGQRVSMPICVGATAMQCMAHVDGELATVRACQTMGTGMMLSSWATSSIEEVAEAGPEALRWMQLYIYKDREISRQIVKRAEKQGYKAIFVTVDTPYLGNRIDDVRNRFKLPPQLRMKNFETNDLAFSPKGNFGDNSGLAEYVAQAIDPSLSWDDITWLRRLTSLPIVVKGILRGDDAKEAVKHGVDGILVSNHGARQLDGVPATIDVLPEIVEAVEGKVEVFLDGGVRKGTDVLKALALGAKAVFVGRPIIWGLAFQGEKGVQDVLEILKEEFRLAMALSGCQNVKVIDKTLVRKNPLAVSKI

Hepatocyte [18] = test: Inhibition of GO/LDHA in hyperoxaluric-primary hepatocyte isolated from Agxt1 knockdown PH1 C57BL/6 mouse assessed as relative oxalate output at 10 uM measured at 48 hrs in the presence of glycolate relative to control; assay type: cell-based; summary of the method: as §4

Row | Compound | IC50 [1] [µM] | fold change (FC) (Hepatocyte [2]) | IC50 [3] [µM] | fold change (FC) (Hepatocyte [4]) | fold change (FC) (Hepatocyte [5]) | IC50 (2-Hydroxyacid oxidase 1 [6]) [µM] | fold change (FC) (Hepatocyte [7]) | Ki (2-Hydroxyacid oxidase 1 [8]) [µM] | Activity (Hepatocyte [9]) | Ki [10] [µM] | inhibition [11] | IC50 [12] [µM] | Activity (Hepatocyte [13]) | fold change (FC) (Hepatocyte [14]) | Activity (HEK293) | inhibition [15] | Activity (Hepatocyte [16]) | IC50 (2-Hydroxyacid oxidase 1 [17]) [µM] | fold change (FC) (Hepatocyte [18])
1 | N.O=C(O)c1cc(-c2ccc(CNc3ccc(Br)cc3)o2)ccc1O | 1.1 | 0.26 | 35 | 0.41 | 0.18 | 4.2 | 0.56 | 1.1 | Non-Toxic | 0.9 | Active | 0.6 | Non-Toxic | 0.19 | Non-Toxic | Active | Non-Toxic | 3.1 | 0.57
2 | C#CCCCC(=O)Nc1ccc(C(=O)c2ccc(NCc3ccc(-c4ccc(O)c(C(=O)O)c4)o3)cc2)cc1.N | 0.3 | 0.2 | 36 | 0.4 | 0.14 | 2.4 | 0.52 | – | Non-Toxic | – | – | 0.5 | Non-Toxic | 0.5 | Non-Toxic | – | Non-Toxic | 1.3 | 0.79
